Measurements: ChEMBL document CHEMBL4017535 (J Med Chem, 2017)

How the values were obtained:
Liver [1] = test: Unbound intrinsic clearance in human liver microsomes at 10 uM preincubated for 5 mins followed by NADPH addition measured after 60 mins by HPLC-UV-MS analysis; assay type: ADME, microsome; conditions: 1 h
[2] = target: T1, Bromodomain-containing protein 4 (Homo sapiens, UniProt O60885); test: Binding affinity to human N-terminal His6-tagged BRD4 BD1-BD2 (K57 to K550 residues) after 1 hr using alexa-647 conjugated probe by TR-FRET assay
MX1 = test: Antiproliferative activity against human MX1 cells after 72 hrs by Cell Titer Glo assay; assay type: functional, cell-based; conditions: MX1, 72 h
Liver [3] = test: Unbound intrinsic clearance in mouse liver microsomes; assay type: ADME, microsome
Outline: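 Liver microsome stability is expressed as unbound intrinsic clearance, Cl_int,u, in L/hr/kg. Dextromethorphan served as the in-house low-clearance reference control and verapamil as the high-clearance reference control.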

Liver [4] = test: Unbound intrinsic clearance in rat liver microsomes at 10 uM preincubated for 5 mins followed by NADPH addition measured after 60 mins by HPLC-UV-MS analysis; assay type: ADME, microsome; conditions: 1 h
[5] = target: T1, Bromodomain-containing protein 4; test: Inhibition of BRD4 in human H1299 cells assessed as decrease in HPV LCR-E2-EP400-mediated transcriptional repression after 24 hrs by Bright-Glo luciferase reporter gene assay; assay type: cell-based
[6] = Permeability in MDCK cells; assay type: ADME, cell-based, Canis lupus familiaris; conditions: dog, read-out: permeability

Compound	CL free (Liver [1]) [mL/min/kg]	Ki [2] [nM]	EC50 (MX1) [nM]	CL free (Liver [3]) [mL/min/kg]	CL free (Liver [4]) [mL/min/kg]	EC50 [5] [nM]	Papp [6] [×10⁻⁶ cm/s]
CC(=O)Nc1ccc(Oc2ccccc2)c(-c2cn(C)c(=O)c3[nH]ccc23)c1	113	9.8	46	3500	767	26	28
CCS(=O)(=O)Nc1ccc(OCC(C)(C)C)c(-c2cn(C)c(=O)c3[nH]ccc23)c1	283	38	77	1030	433	79	43
Cn1cc(-c2cc(NS(C)(=O)=O)ccc2Oc2ccc(F)cc2Cl)c2cc[nH]c2c1=O	233	3.1	27	850	317	35	11
Cn1cc(-c2ccccc2Oc2ccccc2)cc(N)c1=O		3000	> 5000			8500	
Cn1cc(-c2ccccc2Oc2ccccc2)ccc1=O		890	4800			4100	
Cn1cc(-c2cc(NS(C)(=O)=O)cnc2Oc2ccccc2)c2cc[nH]c2c1=O	63.3	4.1	46	< 93.3	600	88	6
Cn1cc(-c2cc(S(N)(=O)=O)ccc2Oc2ccccc2)c2cc[nH]c2c1=O	< 43.3	3.6	56	517	1320	39	22
Cn1cc(-c2cc(NS(=O)(=O)CC(F)(F)F)ccc2Oc2ccccc2)c2cc[nH]c2c1=O	46.7	4.4	31	650	1270	22	16
Cn1cc(-c2cc(C(N)=O)ccc2Oc2ccccc2)c2cc[nH]c2c1=O	48.3	14	120	450	550	71	14
Cn1cc(-c2ccccc2Oc2ccccc2)c2cc[nH]c2c1=O	1670	48	550	93300	40000	480	31
CCS(=O)(=O)Nc1ccc(OC2CCC(N(C)C)CC2)c(-c2cn(C)c(=O)c3[nH]ccc23)c1 (stereo not given)	< 26.7	26	86	125	< 45	270	2.7
COCCc1ccc(OCC(O)CNC(C)C)cc1 (stereo not given) [METOPROLOL]							36
CCS(=O)(=O)Nc1ccc(Oc2c(F)cc(F)cc2F)c(-c2cn(C)c(=O)c3[nH]ccc23)c1	102	12	7.9	900	233	19	21
Cn1cc(-c2cc(NS(C)(=O)=O)ccc2OCc2ccccc2)c2cc[nH]c2c1=O	122	68	110	900	567	120	24
Cn1cc(-c2cc(NS(C)(=O)=O)ccc2Oc2cccnc2)c2cc[nH]c2c1=O	86.7	6.3	34	533	350	67	3
Cc1sc2c(c1C)C(c1ccc(Cl)cc1)=N[C@@H](CC(=O)OC(C)(C)C)c1nnc(C)n1-2			254				
Cc1cc(-c2ccccc2Oc2ccccc2)c[nH]c1=O		1700	2400			2300	
CCS(=O)(=O)Nc1ccc(Oc2ccc(C(F)(F)F)cc2)c(-c2cn(C)c(=O)c3[nH]ccc23)c1	128	9	30	2830	583	65	11
Cn1cc(-c2cc(S(C)(=O)=O)ccc2Oc2ccccc2)c2cc[nH]c2c1=O	91.7	5.8	52	383	1080	50	24
CCS(=O)(=O)Nc1ccc(Oc2ccc(C#N)cc2)c(-c2cn(C)c(=O)c3[nH]ccc23)c1	41.7	9.4	17	< 108	81.7	48	11
Cn1cc(-c2cc(NS(C)(=O)=O)ccc2OC2CCOCC2)c2cc[nH]c2c1=O	< 30	68	72	< 90	233	90	1.7
CCS(=O)(=O)Nc1ccc(OC2CCN(C)CC2)c(-c2cn(C)c(=O)c3[nH]ccc23)c1	< 28.3	430	210	< 85	80	880	0.55
Cn1cc(-c2cc(NS(C)(=O)=O)ccc2OC2CCC(F)(F)CC2)c2cc[nH]c2c1=O	< 38.3	19	19	717	200	20	12
CCS(=O)(=O)Nc1ccc(Oc2ccc(Cl)cc2)c(-c2cn(C)c(=O)c3[nH]ccc23)c1	< 96.7	3.4	22	900	200	17	21
CCS(=O)(=O)Nc1ccc(Oc2cncnc2)c(-c2cn(C)c(=O)c3[nH]ccc23)c1	< 33.3	32	130	233	48.3	170	1
Cn1cc(-c2cc(NS(C)(=O)=O)ccc2Oc2ccccc2C(F)(F)F)c2cc[nH]c2c1=O	533	6.4	83	1350	250	76	7.8
CN(C)S(=O)(=O)Nc1ccc(Oc2ccccc2)c(-c2cn(C)c(=O)c3[nH]ccc23)c1	233	2.9	65	2330	4000	43	19
CCNC(=O)c1ccc(Oc2ccccc2)c(-c2cn(C)c(=O)c3[nH]ccc23)c1	68.3	32	130	717	4000	70	30
COc1ccc2c(c1)[C@]13CCCC[C@@H]1[C@H](C2)N(C)CC3 [DEXTROMETHORPHAN]	123						
CCS(=O)(=O)Nc1ccc(Oc2ccccc2)c(-c2cn(C)c(=O)c3[nH]ccc23)c1	< 45	1.5	14	917	3330	8.1	22
